core dimer inh: inhibitors of HCV core protein dimerization, primary screen, biochemical, TR-FRET, high-throughput; TR-FRET GST/Flag-core106 dimerization, 1536-well; AID 1899, 2009; hit rate 0.33% among 300,000; inhibition, % at 5 µM;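 active = inhibition above the mean of all tested compounds plus 3 SD, set per screening campaign, cut at about 45% in these data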
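Test system: GST/Flag-tagged HCV core106 proteins; Medium: KF-containing HEPES buffer, pH 7.45, DTT, CHAPS, BSA; Times: compound-protein-antibody incubation 4 h at 22.5 °C; Detection: TR-FRET 671 and 617 nm emission; Benchmarks: wells lacking GST-core106 and wells with excess unlabelled core106.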
PP5 primary: PP5 phosphatase inhibitors, primary screen, biochemical, fluorescence; Serine/threonine-protein phosphatase 5 (Homo sapiens), P53041; purified PP5c, OMFP substrate fluorescence; inhibition, % at 6.7 µM; hit rate 0.18% among 320,000; AID 1987, 2009;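 active = inhibition above the campaign's mean inhibition across all tested compounds plus 3 SD, cut at about 9.5% in these data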;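 note: 0% = DMSO only and 100% = 100 µM cantharidin control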
Target sequence (P53041 whole entry, looked up): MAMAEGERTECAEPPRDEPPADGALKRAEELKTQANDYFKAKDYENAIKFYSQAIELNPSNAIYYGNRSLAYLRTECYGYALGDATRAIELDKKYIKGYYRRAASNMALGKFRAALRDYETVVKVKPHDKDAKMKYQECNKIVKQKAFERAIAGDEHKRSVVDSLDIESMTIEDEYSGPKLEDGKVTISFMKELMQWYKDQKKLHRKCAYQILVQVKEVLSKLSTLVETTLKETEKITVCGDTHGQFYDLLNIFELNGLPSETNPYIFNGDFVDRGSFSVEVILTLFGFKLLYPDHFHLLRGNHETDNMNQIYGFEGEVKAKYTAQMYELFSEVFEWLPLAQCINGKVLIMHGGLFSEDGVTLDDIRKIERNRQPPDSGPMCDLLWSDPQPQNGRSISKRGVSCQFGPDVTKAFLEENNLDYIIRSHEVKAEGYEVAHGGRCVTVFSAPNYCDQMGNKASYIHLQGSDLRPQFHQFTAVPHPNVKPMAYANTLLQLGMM
Myeloid diff MLP: induction of myeloid progenitor differentiation, primary screen, cell-based, flow cytometry, MLPCN library; calls only at 10 µM; hit rate 1% among 360,000; AID 624256, 2012; ER-HoxA9 myeloid progenitors, lysozyme-GFP differentiation;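 active = normalized GFP-positive differentiation at or above the plate's own cutoff, the solvent-only control mean plus 3 SD; inconclusive = no clear call, values can overlap the other calls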;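 note: cells exposed to compound for four days before flow analysis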
PP1 inh: PP1-alpha phosphatase inhibitors, primary screen, counter-screen for PP5 inhibitor project, biochemical, fluorescence, OMFP substrate, single point | Serine/threonine-protein phosphatase PP1-alpha catalytic subunit (Homo sapiens), P62136 | purified PP1alpha | inhibition, % at 6.7 µM | hit rate 0.9% among 320,000 | AID 2235, 2010;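 active = inhibition above the mean inhibition of all tested compounds plus 3 SD, computed separately for each screening campaign, cut at about 15% in these data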
NadD block: inhibitors of S. aureus NadD, primary screen, biochemical, colorimetric, uHTS; hit rate 0.78% among 360,000; inhibition, % at 20 µM; Nicotinate-nucleotide adenylyltransferase NadD (Staphylococcus aureus N315); purified NadD enzyme, colorimetric absorbance read-out; in the data active = inhibition above about 26%
Fh CTSL1 inh: Fasciola hepatica cathepsin L1 inhibitors, primary screen, counter-screen for PFM18AAP inhibitor project, biochemical, QFRET, fluorogenic peptide substrate | recombinant F. hepatica cathepsin L1, Z-Leu-Arg-MCA fluorescence | inhibition, % at 5.96 µM | hit rate 0.49% among 300,000 | AID 1906, 2009;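 active = inhibition above the mean of all tested compounds plus 3 SD, set per screening campaign, cut at about 17% in these data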;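 note: 0% = plate median of test compound wells and 100% = 1 µM Z-Phe-Ala-diazomethylketone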
Numbers without * were called inactive. A selection: hits, their analogues and other compounds. The true share with any hit is near 3.1%.

What do the screens show for `Cc1ccc(S(=O)(=O)NC2=C(N3CCN(Cc4ccccc4)CC3)C(=O)c3ccccc3C2=O)cc1`?
core dimer inh: 1; PP5 primary: 1; Myeloid diff MLP: active; PP1 inh: 4; NadD block: 8; Fh CTSL1 inh: -2

How did CCC(=O)NC(c1cc(Cl)c2cccnc2c1O)C(C)C (stereo not given) do in these assays?
PP5 primary: -1; Myeloid diff MLP: inconclusive; PP1 inh: -3; NadD block: 0

Results for CCc1ccc(NC(=O)NNC(=O)c2cc3ccccc3cc2O)cc1 ?
core dimer inh: 9; PP5 primary: 0; Myeloid diff MLP: inactive; PP1 inh: 15*; NadD block: 3; Fh CTSL1 inh: 5

How did CCOC(=O)c1[nH]c2ccc(C)cc2c1NC(=O)CN1CCCCC1 do in these assays?
core dimer inh: -3; PP5 primary: -1; Myeloid diff MLP: inactive; PP1 inh: 1; NadD block: 4; Fh CTSL1 inh: 4

What do the screens show for `COc1ccc(S(=O)(=O)N(C)c2ccc(C(=O)Nc3ccccc3C(=O)N3CCOCC3)cc2)cc1OC`?
core dimer inh: -4; PP5 primary: -1; Myeloid diff MLP: inactive; PP1 inh: -3; NadD block: -8; Fh CTSL1 inh: 0

What do the screens show for `CSc1ccccc1NC(=O)C1(C)CCN1C(=O)CCC1CCCC1` (stereo not given)?
Myeloid diff MLP: inactive; NadD block: -5

What do the screens show for `CCOc1cc(N2CCOCC2)c(OCC)cc1NC(=O)COC(=O)[C@@H]1CCCN1S(=O)(=O)c1ccccc1F`?
core dimer inh: -1; PP5 primary: -3; Myeloid diff MLP: inactive; PP1 inh: 3; NadD block: 2; Fh CTSL1 inh: 80*

How did Cc1ccc(C(=O)N/N=C/c2cc(C)n(-c3ccc(Br)cc3)c2C)cc1[N+](=O)[O-] do in these assays?
core dimer inh: 27; PP5 primary: 2; Myeloid diff MLP: inactive; PP1 inh: 6; NadD block: 35*; Fh CTSL1 inh: 0

How did N#Cc1ccccc1OCCCN1CCC(Cc2ccccc2)CC1 do in these assays?
core dimer inh: 2; PP5 primary: -2; Myeloid diff MLP: inactive; PP1 inh: -3; NadD block: -1; Fh CTSL1 inh: -1

What do the screens show for `COC(=O)[C@]12CCCCC=C1N(Cc1ccc(Cl)cc1Cl)C(=O)[C@H](CC(=O)NCC1CCCCC1)C2`?
Myeloid diff MLP: inactive; NadD block: 4

Results for O=C(CSc1nnc2ccc(-c3ccccn3)nn12)N1CCCC1 ?
Myeloid diff MLP: inactive; NadD block: 4

Results for COc1cccc(NC(=O)C(=O)N2CCOCC2)c1 ?
core dimer inh: -6; PP5 primary: 3; Myeloid diff MLP: active; PP1 inh: 4; NadD block: 6; Fh CTSL1 inh: 1

How did O=C(NCCN1CCOCC1)c1ccncc1 do in these assays?
core dimer inh: 0; PP5 primary: 1; Myeloid diff MLP: inactive; PP1 inh: 2; NadD block: -5; Fh CTSL1 inh: 2

How did Cc1cccc(NC2=C/C(=N/S(=O)(=O)c3cccs3)c3ccccc3C2=O)c1 do in these assays?
core dimer inh: -3; PP5 primary: 3; PP1 inh: -1; NadD block: 4; Fh CTSL1 inh: 54*

Results for O=C(NCC1CC1)c1ccc2c(c1)S(=O)(=O)c1cc(Cl)ccc1C2=O ?
PP5 primary: 0; Myeloid diff MLP: inactive; PP1 inh: 0; NadD block: -7

How did COc1cc(N2CCCC2)c(OC)cc1/C=C1/NC(=S)NC1=O do in these assays?
core dimer inh: -17; PP5 primary: 2; Myeloid diff MLP: active; PP1 inh: 4; NadD block: 20; Fh CTSL1 inh: 5

How did CC(CCl)n1c(=O)c2ccccc2n1C(=O)c1ccccc1 (stereo not given) do in these assays?
Myeloid diff MLP: inactive; NadD block: -5

How did Cc1cccc(C)c1OCc1nnc(SCC(=O)Nc2ccccc2F)o1 do in these assays?
core dimer inh: -1; PP5 primary: 1; Myeloid diff MLP: inactive; PP1 inh: -3; NadD block: -3; Fh CTSL1 inh: 12

Results for O=C(COC(=O)c1ccc(Br)cc1)NCc1ccccc1 ?
core dimer inh: -3; PP5 primary: -2; Myeloid diff MLP: inactive; PP1 inh: 0; NadD block: -2; Fh CTSL1 inh: 0

Results for CN(c1ccccc1)c1ncccn1 ?
core dimer inh: -2; PP5 primary: 2; Myeloid diff MLP: inactive; PP1 inh: -1; NadD block: 0; Fh CTSL1 inh: 0

What do the screens show for `COc1cc(/C=N/n2c(-c3ccc4c(c3)NC(=O)CO4)csc2=Nc2cccc(C)c2)ccc1O`?
core dimer inh: -4; PP5 primary: 2; Myeloid diff MLP: inactive; PP1 inh: 4; NadD block: 35*; Fh CTSL1 inh: 0

Results for CC(NC(=O)c1ccco1)C(c1cccs1)N1CCN(c2ccccc2F)CC1 (stereo not given) ?
core dimer inh: 0; PP5 primary: 0; Myeloid diff MLP: active; PP1 inh: -1; NadD block: -7; Fh CTSL1 inh: 1

Results for CS(=O)(=O)c1ccc(-c2sc3cc4c(cc3c2C(=O)NN2CCOCC2)OCO4)cc1 ?
Myeloid diff MLP: inactive; NadD block: 24

How did CSCc1ccc(C(=O)OCc2nc3ccccc3s2)o1 do in these assays?
Myeloid diff MLP: inactive; NadD block: -1

What do the screens show for `O=c1nc(Nc2ccc(OCc3ccccc3)cc2)sc2ncccc12`?
core dimer inh: -6; PP5 primary: 5; Myeloid diff MLP: active; PP1 inh: 1; NadD block: -3; Fh CTSL1 inh: 0

How did CC(=O)c1cccc(OCc2cc(C(=O)N3C[C@H]4CC[C@H]3C4)no2)c1 do in these assays?
core dimer inh: -9; PP5 primary: 1; Myeloid diff MLP: active; PP1 inh: -2; NadD block: -14; Fh CTSL1 inh: -4

What do the screens show for `CCCN(C(=O)CSc1nnc(-c2ccncc2)n1CCC)c1c(N)n(Cc2ccccc2)c(=O)[nH]c1=O`?
Myeloid diff MLP: inactive; NadD block: 0

High-throughput results from PubChem BioAssay.
